Tested on: Japanese patients with advanced solid tumors
Experiment: Phase 1 study: safety, tolerability, DLT and treatment-emergent adverse events
Type: in vivo, human
How it was run: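 Open-label single-arm dose levels of 80 or 105 mg/m2 IV were given on day 1 of 14-day cycles, with at most 6 patients per level. Adverse events were graded by CTCAE v4.03. DLTs were related events in cycle 1 meeting predefined hematologic or nonhematologic criteria. Tolerability required a cycle 1 DLT rate <33%. Primary G-CSF prophylaxis was barred during DLT evaluation; G-CSF was allowed for treatment-emergent neutropenia and as secondary prophylaxis.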

For `COc1cccc(OCCCN)c1-c1cc(Nc2cnc(C#N)cn2)n[nH]1` [Prexasertib], the “TEAE related to study treatment: Pyrexia” value (Total N = 12, Grade 3) was 0 n (%), the “TEAE related to study treatment: Rash” value (Total N = 12, Grade 3) was 0 n (%) and the “TEAE related to study treatment: Rash maculopapular” value (“TEAE related … Rash maculopapular” for short) (Total N = 12, Grade 3) was 0 n (%). The “TEAE related to study treatment: SVE (supraventricular extrasystoles)” value (from here on “TEAE related to study treatment: SVE”) (Total N = 12, Grade 3) was 0 n (%), the “TEAE related to study treatment: Stomatitis” value (shortened to “TEAE related … Stomatitis”) (Total N = 12, Grade 3) was 0 n (%) and the “TEAE related to study treatment: Thrombocytopenia” value (shortened to “TEAE related … Thrombocytopenia”) (Total N = 12, Grade 3) was 3 (25.0) n (%). For the same molecule, the “TEAE related to study treatment: Anemia” value (Total N = 12, Grade 3 + 4) was 2 (16.7) n (%), the “TEAE related to study treatment: Any” value (Total N = 12, Grade 3 + 4) was 12 (100) n (%) and the “TEAE related to study treatment: Atrial fibrillation” value (Total N = 12, Grade 3 + 4) was 0 n (%). The “TEAE related to study treatment: Constipation” value (Total N = 12, Grade 3 + 4) was 0 n (%), the “TEAE related to study treatment: ECG QT prolonged” value (Total N = 12, Grade 3 + 4) was 0 n (%) and the “TEAE related to study treatment: Fatigue” value (Total N = 12, Grade 3 + 4) was 0 n (%). For the same molecule, the “TEAE related to study treatment: Febrile neutropenia” value (Total N = 12, Grade 3 + 4) was 2 (16.7) n (%), the “TEAE related to study treatment: Headache” value (Total N = 12, Grade 3 + 4) was 0 n (%) and the “TEAE related to study treatment: Hypocalcemia” value (Total N = 12, Grade 3 + 4) was 0 n (%). The “TEAE related to study treatment: Leukopenia” value (Total N = 12, Grade 3 + 4) was 9 (75.0) n (%), the “TEAE related to study treatment: Lung infection” value (Total N = 12, Grade 3 + 4) was 0 n (%) and the “TEAE related to study treatment: Lymphocytopenia” value (Total N = 12, Grade 3 + 4) was 1 (8.3) n (%). For the same molecule, the “TEAE related to study treatment: Nausea” value (Total N = 12, Grade 3 + 4) was 0 n (%), the “TEAE related to study treatment: Neutropenia” value (Total N = 12, Grade 3 + 4) was 10 (83.3) n (%) and the “TEAE related to study treatment: Pyrexia” value (Total N = 12, Grade 3 + 4) was 0 n (%). For the same molecule, the “TEAE related to study treatment: Rash” value (Total N = 12, Grade 3 + 4) was 0 n (%), the “TEAE related … Rash maculopapular” value (Total N = 12, Grade 3 + 4) was 0 n (%) and the “TEAE related to study treatment: SVE” value (Total N = 12, Grade 3 + 4) was 0 n (%). For the same molecule, the “TEAE related … Stomatitis” value (Total N = 12, Grade 3 + 4) was 0 n (%), the “TEAE related … Thrombocytopenia” value (Total N = 12, Grade 3 + 4) was 4 (33.3) n (%) and the “TEAE related to study treatment: Anemia” value (Total N = 12, Grade 4) was 1 (8.3) n (%). For the same molecule, the “TEAE related to study treatment: Any” value (Total N = 12, Grade 4) was 7 (58.3) n (%), the “TEAE related to study treatment: Atrial fibrillation” value (Total N = 12, Grade 4) was 0 n (%) and the “TEAE related to study treatment: Constipation” value (Total N = 12, Grade 4) was 0 n (%). The “TEAE related to study treatment: ECG QT prolonged” value (Total N = 12, Grade 4) was 0 n (%), the “TEAE related to study treatment: Fatigue” value (Total N = 12, Grade 4) was 0 n (%) and the “TEAE related to study treatment: Febrile neutropenia” value (Total N = 12, Grade 4) was 1 (8.3) n (%). The “TEAE related to study treatment: Headache” value (Total N = 12, Grade 4) was 0 n (%), the “TEAE related to study treatment: Hypocalcemia” value (Total N = 12, Grade 4) was 0 n (%) and the “TEAE related to study treatment: Leukopenia” value (Total N = 12, Grade 4) was 4 (33.3) n (%). The “TEAE related to study treatment: Lung infection” value (Total N = 12, Grade 4) was 0 n (%), the “TEAE related to study treatment: Lymphocytopenia” value (Total N = 12, Grade 4) was 0 n (%) and the “TEAE related to study treatment: Nausea” value (Total N = 12, Grade 4) was 0 n (%). The “TEAE related to study treatment: Neutropenia” value (Total N = 12, Grade 4) was 6 (50.0) n (%), the “TEAE related to study treatment: Pyrexia” value (Total N = 12, Grade 4) was 0 n (%) and the “TEAE related to study treatment: Rash” value (Total N = 12, Grade 4) was 0 n (%). The “TEAE related … Rash maculopapular” value (Total N = 12, Grade 4) was 0 n (%), the “TEAE related to study treatment: SVE” value (Total N = 12, Grade 4) was 0 n (%) and the “TEAE related … Stomatitis” value (Total N = 12, Grade 4) was 0 n (%). For the same molecule, the “TEAE related … Thrombocytopenia” value (Total N = 12, Grade 4) was 1 (8.3) n (%), the “Frequently-reported TEAE: leukopenia” value (all 12 patients) was 100% and the “Frequently-reported TEAE: neutropenia” value (all 12 patients) was 91.7%. For the same molecule, the “Frequently-reported TEAE: thrombocytopenia” value (all 12 patients) was 66.7%, the “Nonhematologic grade 3 or 4 treatment-related TEAE” value (all 12 patients) was “no reported nonhematologic grade 3 or 4 treatment‐related TEAE” and the “Treatment-related grade 4 TEAE: anemia” value (all 12 patients (1 instance)) was 8.3%. The “Treatment-related grade 4 TEAE: febrile neutropenia” value (all 12 patients (1 instance)) was 8.3%, the “Treatment-related grade 4 TEAE: thrombocytopenia” value (all 12 patients (1 instance)) was 8.3% and the “Treatment-related grade 4 TEAE: leukopenia” value (all 12 patients (4 patients)) was 33.3%. For the same molecule, the “Treatment-related grade 4 TEAE: neutropenia” value (all 12 patients (6 patients)) was 50.0%, the “AE that led to treatment interruption” value (all patients) was “No patients experienced AE that led to treatment interruption” and the “Clinically significant cardiac toxicities or AE related to QT prolongation” value (all patients) was “No clinically significant cardiac toxicities or AE related to QT prolongation were observed”. For the same molecule, the “Discontinuation of the study due to an AE” value (all patients) was “no patients discontinued the study due to an AE”, the “Patient deaths during the study” value (all patients) was “No patient deaths were reported” and the “Patients with at least 1 AE that led to a dose adjustment” value (all patients (8 patients)) was 66.7%. For the same molecule, the “Patients with at least 1 AE that led to dose reduction” value (all patients (Five patients)) was 41.7%, the “Patients with at least 1 AE that led to a dose delay” value (all patients (Six patients)) was 50.0% and the “Dose reduction due to febrile neutropenia” value (all patients, 1 patient in each group) was 16.7%. For the same molecule, the “Dose delay due to neutropenia” value (all patients, 2 patients in each group) was 33.3%, the “Neutrophil count nadir in patients with grade 4 drug-related neutropenia” value (day of cycle) was ~8 days and the “Duration of grade 4 neutrophil decreases” value (in most cases, transient) was < 5 days. The “Tolerability (DLT frequency in cycle 1 <33%)” value (recommended dose of 105 mg/m^2, Japanese patients) was “confirmed”.

From PMC6247064 (Cancer Science, 2018)
